Compound activity: PubChem BioAssay, several laboratories
HEK293 NFkB inh: lowers PMA/ionomycin-induced NF-kB signal in HEK293 cells; inhibition, % at 3 µM; 0.21% of 62,000 active; HEK-293 NF-kB luciferase reporter, luminescence;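 active = inhibition above the mean of all tested compounds plus 3 SD, cut at about 40% in these data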;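 note: 0% = stimulated DMSO wells and 100% = 10 µM reference inhibitor 5653914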
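System: NF-kB luciferase reporter HEK-293 cells | Replication: Single test | Control set: DMSO vs reference inhibitor | Evaluation: % inhibition | Schedule: 1 h pretreatment, 16 h stimulation, 37 °C | Probe or stimulus: PMA with ionomycin | Compound dosing: One dose, 3 µM | Detection: Luciferase luminescence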
Her2 expr inh: inhibitors of human Her2 kinase expression; SKBR-3 HER2 protein level, AlphaScreen, 18-24 h; hits give low values; HER2 level % of control, % at 10 µM; P04626; AID 645; 0.69% of 65,000 active;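 active = HER2 level under 5% of the carrier-only control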;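 note: 100% = DMSO carrier and 0% = 500 nM PU-H71 HSP90 inhibitor; lower value means stronger loss of Her2 protein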
Target sequence (P04626 whole entry, looked up): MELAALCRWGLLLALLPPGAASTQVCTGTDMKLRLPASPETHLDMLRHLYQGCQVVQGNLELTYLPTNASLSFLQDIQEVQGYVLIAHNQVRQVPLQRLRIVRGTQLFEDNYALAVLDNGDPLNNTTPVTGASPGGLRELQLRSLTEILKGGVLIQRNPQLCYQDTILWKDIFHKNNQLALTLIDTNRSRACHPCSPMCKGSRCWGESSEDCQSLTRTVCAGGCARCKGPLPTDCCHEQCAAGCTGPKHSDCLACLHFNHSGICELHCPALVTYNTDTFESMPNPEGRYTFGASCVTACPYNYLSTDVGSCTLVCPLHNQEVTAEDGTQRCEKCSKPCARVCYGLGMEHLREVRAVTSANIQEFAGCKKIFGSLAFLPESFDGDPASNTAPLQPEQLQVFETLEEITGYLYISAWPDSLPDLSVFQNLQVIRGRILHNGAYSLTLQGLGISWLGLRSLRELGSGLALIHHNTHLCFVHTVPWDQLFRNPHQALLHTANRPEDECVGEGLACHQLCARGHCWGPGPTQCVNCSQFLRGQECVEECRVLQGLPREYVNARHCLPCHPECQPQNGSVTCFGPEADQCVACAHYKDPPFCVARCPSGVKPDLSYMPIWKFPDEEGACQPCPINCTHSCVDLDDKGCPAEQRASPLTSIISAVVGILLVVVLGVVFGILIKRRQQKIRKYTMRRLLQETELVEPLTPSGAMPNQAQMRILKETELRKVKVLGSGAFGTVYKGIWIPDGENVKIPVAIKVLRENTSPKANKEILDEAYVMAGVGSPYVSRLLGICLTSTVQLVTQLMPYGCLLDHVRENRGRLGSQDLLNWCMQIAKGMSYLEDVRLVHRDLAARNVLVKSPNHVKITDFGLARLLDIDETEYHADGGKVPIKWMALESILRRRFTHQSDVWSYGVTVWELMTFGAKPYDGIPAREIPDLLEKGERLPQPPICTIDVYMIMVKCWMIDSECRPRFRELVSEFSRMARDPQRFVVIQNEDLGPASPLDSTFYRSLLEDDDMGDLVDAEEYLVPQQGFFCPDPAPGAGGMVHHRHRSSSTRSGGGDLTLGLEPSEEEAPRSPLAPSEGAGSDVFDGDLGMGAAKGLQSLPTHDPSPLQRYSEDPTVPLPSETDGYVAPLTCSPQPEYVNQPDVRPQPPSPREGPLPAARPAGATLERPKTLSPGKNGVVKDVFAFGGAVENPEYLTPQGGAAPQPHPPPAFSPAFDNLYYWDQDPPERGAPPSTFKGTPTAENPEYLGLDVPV
Cdc25B block: inhibitors of human Cdc25B phosphatase. P30305. recombinant Cdc25B, OMFP fluorescence Ex485/Em525. inhibition, %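 (compounds tested at 10 µM final in the well)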. 0.1% of 65,000 active. AID 368; in the data active = inhibition above about 50%
M1 ag: activates the M1 muscarinic receptor | AID 626 | CHO-M1 cells, Fluo-4 calcium fluorescence, agonist mode; hits give high values | B-score at 10 µM | 3% of 64,000 active;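 active = fluorescence rise, raw or as B-score row- and column-corrected plate score, outside the 99.7% band of its plate's samples, either direction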
MKP-1 inh: blocks human MKP-1 phosphatase activity; recombinant MKP-1, OMFP hydrolysis fluorescence; P28562; 0.15% of 65,000 active; inhibition, %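 (compounds tested at a single concentration somewhere between 10 and 100 µM)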; AID 374;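 active = inhibition above about 50%, limit read from the data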;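 note: 0% = DMSO max control wells and 100% = wells with enzyme stopped by NaOH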
M1 antag: blocks the rat M1 muscarinic receptor response to acetylcholine; 3.4% of 64,000 active; CHO-M1 cells, Fluo-4 calcium, ACh EC80 antagonist mode; hits give low values; B-score at 10 µM; P08482;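 active = calcium fluorescence response, raw or row-and-column corrected B-score, differing from the plate sample mean either way at a set confidence level, mostly lower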
M1 antag confirm: M1 muscarinic receptor (rat) antagonism, confirmed; 43% of 1,700 active; shares compounds with M1 antag; calcium response (max-min fluorescence) at 10 µM; AID 677; CHO-M1 cells, Fluo-4 calcium, ACh EC80 antagonism; hits give low values;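 active = calcium response below the same-plate mean of wells given acetylcholine alone at its 80%-effect dose, minus 3 SD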;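 note: raw fluorescence intensity difference in arbitrary instrument units and not normalized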
mGluR4 antag: selectivity test for M1 antagonists: human mGluR4 receptor. CHO-mGluR4 calcium flux, Fluo-4 fluorescence, glutamate EC80; hits give low values. 0.9% of 1,700 active. shares compounds with M1 antag. fluorescence response (max-min) at 10 µM;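 active = fluorescence response below the plate's average for near-maximal glutamate wells, less 3 SD of those wells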;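 note: raw unnormalized fluorescence span taken in the window right after glutamate addition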
* = called active by the depositor; . = no result given. Rows were chosen to be rich in hits. Some 6.8% of all compounds tested hit in one or more screens of this group.

SMILES | HEK293 NFkB inh | Her2 expr inh | Cdc25B block | M1 ag | MKP-1 inh | M1 antag | M1 antag confirm | mGluR4 antag
CCCc1nc(SCC(=O)Nc2cc(C)on2)c2c(=O)n(C)c(=O)n(C)c2n1 | 9 | 102 | -4 | 0.23 | 2 | 0.14 | . | .
CNS(=O)(=O)c1cccc(C(=O)NCC(c2cccs2)N(C)C)c1 (configuration not stated) | -1 | 148 | -2 | 0.69 | 3 | -0.77 | . | .
CC1CCN(CCC(=O)N2CCCc3c2c(=O)oc2ccc(O)cc32)CC1 | 27 | 95 | 31 | -0.31 | -3 | -2.1 | . | .
CC(=O)Nc1c2c(nn1-c1ccc(C)cc1C)CSC2 | -2 | 79 | -5 | -0.31 | -4 | -1.9* | 641 | 259
Cc1noc(/C=C/N(C)C)c1S(=O)(=O)N1CCCC(C(=O)NC2CCCCC2)C1 (configuration not stated) | 17 | 87 | 2 | -0.86 | 5 | -2.3* | 477 | 216
CC(C)=CC/C=C1\CCC(C(=O)O)C(C(=O)O)C1 (configuration not stated) | 13 | 137 | -5 | -0.14 | 2 | -14* | 671 | 227
COc1ccc(N2CCN(C(=O)c3ccc(NS(=O)(=O)c4cccc(F)c4)cc3)CC2)cc1 | -11 | 89 | -8 | -0.97 | 33 | -0.1 | . | .
c1ccc2c(c1)[nH]c1c(N3CCCC3)ncnc12 | 23 | 102 | -20 | 1 | -15 | -5.4* | 405* | 203
Nc1ccccc1C(=O)Nc1cccc(C(=O)O)c1 | . | 118 | -1 | . | 15 | . | . | .
CN(C)CCNc1c2c(c(C#N)c3nc4ccccc4n13)CCCC2 | 3 | 84 | -14 | 0.2 | -3 | -4.7* | 377* | 245
COc1cc(CNC2CCCC2)cc(OC)c1 | 12 | 75 | -3 | -0.68 | 7 | -1 | . | .
CCC(Sc1nc(C)cc(=O)[nH]1)C(=O)Nc1nnc(C)s1 (configuration not stated) | 10 | 100 | -10 | -0.28 | 2 | -2.5* | 522 | 184
COc1cc(Nc2cc(C)nc3ncnn23)cc(OC)c1 | 14 | 87 | 1 | 1.4 | 11 | -0.8 | . | .
O=C(Nc1ccc2c(c1)OCO2)C(c1ccccc1)N1CCCCC1 (configuration not stated) | 10 | 95 | 5 | -0.63 | 9 | -3.4* | 501* | 205
O=C(c1coc2ccccc2c1=O)N1CCN(c2cccc(C(F)(F)F)c2)CC1 | 8 | 126 | -11 | 0.31 | -2 | -8.7* | 178* | 256
CCOCCCN(C(=O)Nc1ccc(CC)cc1)C1CCN(C(C)=O)CC1 | 14 | 85 | -11 | 0.22 | 8 | 1.2 | . | .
CCCn1c(CNc2ccc(Br)cc2)nc2ccccc21 | 4 | 84 | -7 | -1.7 | 1 | -1.5 | . | .
CC(=O)OC(C(=O)NCc1ccco1)c1cccnc1 (configuration not stated) | 25 | 96 | -12 | 0.97 | 0 | -1* | 657 | 246
N#Cc1nc(COc2ccccc2)oc1NCCN1CCOCC1 | -10 | 84 | 1 | 0.65 | 6 | 0.086 | . | .
CN1C(=O)N(C)C2C1NC(=O)N2C (configuration not stated) | 14 | 88 | 7 | -0.57 | 10 | -9.2* | 521 | 214
O=C(Nc1ccccc1O)c1cc(S(=O)(=O)N2CCOCC2)c(Cl)cc1Cl | 0 | 82 | -15 | 0.62 | 3 | 0.22 | . | .
O=C1NCCCc2nc(Oc3ccccc3)sc21 | 8 | 117 | 5 | -0.51 | -2 | -3.3* | 623 | 228
Cc1ccccc1C(=O)N1CCC(C(=O)Nc2ccc(S(=O)(=O)N3CCCC3)cc2)CC1 | 9 | 73 | -7 | 0.53 | 21 | 0.042 | . | .
Cn1c(=O)c2c(nc(SCC(=O)N3CCCc4ccccc43)n2C)n(C)c1=O | 3 | 142 | 3 | 0.042 | -3 | 0.98 | . | .
CCC(=O)N1c2ccc(S(=O)(=O)CCC(=O)N3CCn4c3nc3ccccc34)cc2CC1C (configuration not stated) | -3 | -15* | 4 | 0.61 | 25 | -3.3* | 508 | 208
SMILES | HEK293 NFkB inh | Her2 expr inh | Cdc25B block | M1 ag | MKP-1 inh | M1 antag | M1 antag confirm | mGluR4 antag
O=C(CCOc1ccccc1)Nc1ccc(S(=O)(=O)N2CCCC2)cc1 | 12 | 90 | -12 | 1.6 | 2 | 0.1 | . | .
CCOc1cc2[nH]c(=S)n(CCOC)c(=O)c2cc1OCC | 4 | 92 | -13 | -0.93 | 3 | -0.46 | . | .
O=C(O)CCCC(=O)Nc1ccc(Br)cc1C(=O)O | 19 | 95 | -14 | -0.11 | -5 | 0.17 | . | .
Cc1ccc(S(=O)(=O)NCCN=C(CN2CCCC2)NS(=O)(=O)c2ccc(C)cc2)cc1 | 17 | 79 | 8 | -0.16 | -8 | 0.0064 | . | .
O=C(O)c1ccc(NC(=O)C2CC=CCC2C(=O)O)cc1 (configuration not stated) | 16 | 79 | 2 | -0.07 | 2 | -7.2* | 644 | 244
COC(=O)[C@H](C)NC(=O)Nc1cc(OC)ccc1OC | 13 | 133 | 0 | 0.68 | 10 | -1.4* | 614 | 241
COc1ccc(C2C(C(=O)N3CCOCC3)c3ccccc3C(=O)N2c2ccc(OC)cc2)cc1 (configuration not stated) | 10 | 75 | -4 | -0.19 | 1 | -13* | 701 | 232
CCOC(=O)c1snc(C(=O)NC2CCCCC2)c1N | -28 | 97 | 0 | 0.24 | -24 | -2.7* | 641 | 206
Cc1cc2nnc(SC3CCOC3=O)n2c2ccccc12 (configuration not stated) | 11 | 115 | -19 | 0.0075 | 8 | 0.39 | . | .
CN1CCCN(C(c2ccccc2)c2ccc(Cl)cc2)CC1 (configuration not stated) | . | 114 | -18 | 0.81 | -20 | -16* | 14* | 214
CC(=O)N1CCc2cc(S(=O)(=O)CCC(=O)O)ccc21 | 11 | 70 | -1 | -0.061 | 4 | -0.47 | . | .
O=C(CSc1ccc2nnc(-c3ccc(F)cc3)n2n1)N1CCOCC1 | 3 | 100 | -15 | -1.3 | -7 | 0.35 | . | .
Cc1ccccc1C(=O)N1CCC(C(=O)Nc2ccc(F)cc2)CC1 | 2 | 61 | -5 | 0.19 | 5 | -4.3* | 502 | 184
COc1ccccc1NC(=O)CSc1ncnc2c1oc1ccccc12 | 20 | 44 | 2 | -0.3 | -15 | 0.025 | . | .
CCn1cc(C2=NOC(C(=O)Nc3cc(C)nn3-c3ccccc3)C2)c(C)n1 (configuration not stated) | 12 | 117 | 1 | 0.0063 | -5 | -0.035 | . | .
